Assay outcomes (PubChem)
Rows were chosen to be rich in hits. Some 5.9% of all compounds tested hit in one or more screens of this group.
IDH1 R132H inh: inhibitors of IDH1 R132H reductase, primary screen, biochemical, plate reader, single point. Isocitrate dehydrogenase [NADP] cytoplasmic (Homo sapiens), O75874. diaphorase/resazurin fluorescence, 60 min. inhibition, % at 10 µM. 70,000 tested, 0.18% active. AID 624101, 2012; in the data active = inhibition above about 34%; inconclusive = no clear call, values can overlap the other calls; inactive = below about 11%;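 note: 0% = DMSO and 100% = no enzyme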
Target sequence (O75874 whole entry R132H): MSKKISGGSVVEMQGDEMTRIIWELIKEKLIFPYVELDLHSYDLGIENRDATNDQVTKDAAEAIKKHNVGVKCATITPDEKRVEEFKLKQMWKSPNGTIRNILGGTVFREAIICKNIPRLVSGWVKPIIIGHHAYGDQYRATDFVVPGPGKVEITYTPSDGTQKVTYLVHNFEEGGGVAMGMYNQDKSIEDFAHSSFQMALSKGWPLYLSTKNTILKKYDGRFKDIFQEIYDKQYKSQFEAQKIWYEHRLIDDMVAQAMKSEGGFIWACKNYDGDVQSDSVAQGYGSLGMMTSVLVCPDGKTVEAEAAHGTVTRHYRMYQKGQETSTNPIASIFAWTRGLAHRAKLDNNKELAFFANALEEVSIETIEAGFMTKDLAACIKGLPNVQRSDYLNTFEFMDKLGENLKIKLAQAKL
T cruzi growth-1: T. cruzi intracellular proliferation inhibitors, primary screen, cell-based, beta-gal Tulahuen parasites, NIH3T3 host, luminescence. T. cruzi beta-gal in NIH3T3, GalScreen luminescence, 90 h. 77,000 tested, 5.9% active. inhibition, % at 8.34 µM. AID 624255, 2012;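 active = mean inhibition above about 93%, with at least 55% of replicates each passing it, limit read from the data, passing the limit was not always enough; inconclusive = only one of those two conditions holds; inactive = neither condition holds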
Pf Dd2 inh: P. falciparum Dd2 growth inhibitors, primary screen, SYBR Green fluorescence, single dose replicates | AID 1159554, 2015 | 72 h; active compounds read low | 94,000 tested, 2.3% active | activity change, % at 10 µM; in the data active = activity change below about -80%; inconclusive = no clear call, values can overlap the other calls
KDM4C inh: inhibitors of GASC-1 (KDM4C) histone demethylase, primary screen, biochemical, single concentration HTS; GST-KDM4C 2-372, H3K9me3 peptide, LANCE TR-FRET; inhibition, % at 12.5 µM; 96,000 tested, 0.15% active;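 active = mean replicate inhibition above about 25%, with at least 55% of replicates also reaching it, limit read from the data, passing the limit was not always enough; inconclusive = only one of those two conditions met; inactive = neither condition met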
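Test system: N-terminal GST-fused human GASC-1 (KDM4C) fragment, residues 2-372; quantity: GASC-1 enzyme at 10 nM final in reaction; dosing: single dose; schedule: 30 min demethylation and 1 h detection at room temperature; signal: LANCE TR-FRET, excitation 340 nm, emissions 618 and 671 nm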
T cruzi growth-2: T. cruzi intracellular proliferation inhibitors, confirmation, cell-based, NIH3T3 host, beta-gal parasite, luminescence, cherry-pick; shares compounds with T cruzi growth-1; T. cruzi beta-gal in NIH3T3, GalScreen luminescence, 90 h; inhibition, % at 8.35 µM; 5,600 tested, 72% active;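 active = mean replicate inhibition above about 95% and at least 55% of replicates individually reaching it, limit read from the data; inconclusive = only one of the two criteria is met; inactive = neither criterion is met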
T cruzi growth-3: inhibitors of intracellular T. cruzi replication, confirmation, NIH3T3 host cells, beta-gal parasites, cherry-pick, set 2. 5,600 tested, 21% active. T. cruzi beta-gal in NIH3T3, GalScreen luminescence, 90 h. inhibition, % at 2.09 µM. shares compounds with T cruzi growth-1;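 active = mean inhibition above about 95%, with at least 55% of replicates also reaching it, limit read from the data; inconclusive = meets just one of the two conditions; inactive = meets neither condition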;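 note: plate controls were neutral control median for no effect and positive control median for full effect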
NIH3T3 tox: cytotoxicity in mouse NIH/3T3 fibroblasts, confirmation, cytotoxicity control for T. cruzi proliferation inhibitor project, cell-based, cherry-pick, single point; NIH/3T3 viability, CellTiter-Glo ATP luminescence, 90 h; 5,600 tested, 14% active; cytotoxicity (signal decrease), % at 8.35 µM; AID 651742, 2012; shares compounds with T cruzi growth-1;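 active = mean signal decrease across replicates above about 35% based on untreated-well scatter, with enough replicates individually passing, limit read from the data; inconclusive = no rule stated though some were filed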;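 note: 0% = median of neutral control wells and 100% = median of positive control wells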
NIH3T3 tox 2: NIH/3T3 fibroblast cytotoxicity, confirmation, cytotoxicity control, cell-based, cherry-pick, single point, set 2; shares compounds with T cruzi growth-1; NIH/3T3 viability, CellTiter-Glo ATP luminescence, 90 h; inhibition, % at 24.9 µM; 5,600 tested, 56% active; AID 651744, 2012;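 active = mean loss of cell viability signal at or above a set limit, and enough replicates individually reaching it; inconclusive = meets only the mean limit or only the replicate share; inactive = meets neither condition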;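 note: 0% = median of neutral control wells and 100% = median of positive control wells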
* hit, by the source's call; ? = inconclusive; nt = no result given.

SMILES	IDH1 R132H inh	T cruzi growth-1	Pf Dd2 inh	KDM4C inh	T cruzi growth-2	T cruzi growth-3	NIH3T3 tox	NIH3T3 tox 2
NC(=O)c1ccc2nc3ccsc3c(=O)n2c1	-1	nt	nt	nt	nt	nt	nt	nt
C[C@@H]1CCCCO[C@H](CN(C)Cc2ccc3c(c2)OCO3)[C@@H](C)CN([C@@H](C)CO)C(=O)c2cc(NC(=O)Nc3ccc(C(F)(F)F)cc3)ccc2O1	nt	?	-66	nt	97*	116*	117*	104*
Cc1cccc(-c2ccc([C@@H]3[C@H](CO)N4CCCCN(C(=O)c5cccnc5)C[C@@H]34)cc2)c1	nt	105*	18	17	66	6	23	36*
C[C@H](CO)N1C[C@H](C)[C@H](CN(C)S(=O)(=O)c2ccc(F)cc2)Oc2cc(-c3cccc(F)c3)ccc2S1(=O)=O	-1	124*	-59	0	98*	95	20	54*
C[C@@H]1CN([C@@H](C)CO)S(=O)(=O)c2ccc(C#CC3CCCC3)cc2O[C@@H]1CN(C)S(C)(=O)=O	-1	?	13	0	84	47	10	67*
CC(=O)Nc1cccc(NC(=S)NCc2ccco2)c1	1	nt	nt	nt	nt	nt	nt	nt
COc1ccc(S(=O)(=O)N(C)C[C@@H]2OCCCC[C@@H](C)Oc3ccc(N(C)C)cc3C(=O)N([C@H](C)CO)C[C@H]2C)cc1	-1	76	2	13	nt	nt	nt	nt
CS(=O)(=O)N(CC(=O)Nc1ccc2ccccc2c1)c1cccc2ccccc12	0	nt	nt	nt	nt	nt	nt	nt
COC(=O)c1ccccc1NC(=O)NC(C)c1cc(OC)ccc1OC (stereo not given)	1	nt	nt	nt	nt	nt	nt	nt
CC1OC(=O)CC2C(C(=O)O)=CC3CC(C)(C)CC312 (stereo not given)	0	nt	nt	nt	nt	nt	nt	nt
Cn1cnc(S(=O)(=O)N2CC[C@@H]3[C@@H](CO)Nc4ccc(-c5cccc(F)c5)cc4[C@@H]32)c1	nt	103*	15	-1	103*	79	10	11
COc1ccc(NC(=O)CSc2nnc(-c3ccc(NC(=O)c4ccc(C)cc4)cc3)n2C)cc1Cl	1	nt	nt	nt	nt	nt	nt	nt
CC1(C)Cc2c(sc3c2c(=O)n(-c2cccc(Cl)c2)c2nnc(SCC(=O)Nc4cccc(Cl)c4)n32)CO1	0	nt	nt	nt	nt	nt	nt	nt
COc1ccccc1C#Cc1ccc([C@H]2[C@H](C#N)N(C(=O)C3CCCC3)[C@H]2CO)cc1	nt	nt	-65	1	nt	nt	nt	nt
COc1ccc(S(=O)(=O)Nc2ccc3c(c2)OC[C@@H](C)N(Cc2cc(F)ccc2F)C[C@@H](C)[C@H](OC)CN(C)C3=O)cc1	0	122*	-39	0	110*	83	-14	-9
CCOC(=O)c1c(NC(=O)CSc2nc(C)ccc2C#N)sc2c1CCC2	0	nt	nt	nt	nt	nt	nt	nt
O=C(CC1(O)C(=O)Nc2ccccc21)c1ccc(NC(=O)C2CC2)cc1 (stereo not given)	0	nt	nt	nt	nt	nt	nt	nt
O=C(NCC[C@@H]1CC[C@H](NS(=O)(=O)c2ccccc2F)[C@@H](CO)O1)c1ccc(F)cc1	0	104*	9	0	39	-2	3	1
COc1ccc(S(=O)(=O)N2C[C@@H](O)COC[C@@H]3O[C@H](CC(=O)NCc4ccc(Cl)c(Cl)c4)CC[C@H]32)cc1	nt	143*	-31	0	110*	36	?	33*
CCCC#Cc1ccc2c(c1)O[C@@H](CN(C)S(=O)(=O)c1cccc(F)c1)[C@H](C)CN([C@@H](C)CO)S2(=O)=O	-1	124*	-32	0	106*	108*	33	67*
COc1cccc(S(=O)(=O)N(C)C[C@@H]2Oc3cc(C4=CCCC4)ccc3S(=O)(=O)N([C@H](C)CO)C[C@@H]2C)c1	0	107*	-68	0	104*	81	27	27*
Cc1ccccc1-n1ccc(=O)[nH]c1=O	0	nt	nt	nt	nt	nt	nt	nt
C[C@@H]1CN([C@@H](C)CO)S(=O)(=O)c2ccc(-c3cncnc3)cc2O[C@@H]1CN(C)Cc1ccccc1	0	62	0	3	nt	nt	nt	nt
C[C@@H]1CN([C@@H](C)CO)S(=O)(=O)c2ccc(C#Cc3ccncc3)cc2O[C@H]1CN(C)S(=O)(=O)c1ccccc1	0	82	-61	-7	nt	nt	nt	nt
COc1cccc(-c2cnc3c(c2)C(=O)N([C@H](C)CO)C[C@H](C)[C@H](CN(C)Cc2cccc(C(F)(F)F)c2)O3)c1	4	?	-18	0	107*	80	30	61*
COc1ccc(NC(=O)Nc2ccc3c(c2)C(=O)N([C@@H](C)CO)C[C@@H](C)[C@H](CN(C)C(=O)Nc2ccc4c(c2)OCO4)OCCCC[C@@H](C)O3)cc1	nt	40	0	0	nt	nt	nt	nt
CCCNC(=O)C[C@H]1C[C@H]2c3cc(NC(=O)CN(C)C)ccc3O[C@H]2[C@@H](CO)O1	-1	101*	28	0	7	-3	-5	3
O=C(/C=C/c1ccc(O)cc1)CC(=O)/C=C/c1ccc(O)cc1	2	nt	nt	nt	nt	nt	nt	nt
CCCC#Cc1ccc2c(c1)O[C@@H](CN(C)CCC)[C@H](C)CN([C@@H](C)CO)S2(=O)=O	-2	99*	-57	5	101*	62	39*	104*
